iPSC survival up = increases survival of single human iPS cells; hiPSC single-cell survival, ATPlite luminescence; 100% = ROCK inhibitor wells, 0% = DMSO; survival enhancement, % at 20 µM; actives 0.044% (n = 360,000); AID 602274; in the data active = survival enhancement above about 18%;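 also: cells exposed to compounds for 16 hours before the ATP read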
Cardio protect = protects H9c2 cardiomyocytes from peroxide injury. AID 588492. H2O2 injury protection, ATPLite, 2 h. actives 0.63% (n = 360,000). protection from H2O2 cell death, % at 20 µM;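 active = compounds giving at least 50% protection of heart cells from peroxide-induced death in the single-dose screen, raw or plate-pattern-corrected value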;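 also: 0% = DMSO wells with peroxide and 100% = DMSO wells without peroxide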
CRFBP-R2 agonist = agonists of human CRF-binding protein/CRF-R2 receptor complex; HEK293 CRF-R2/CRF-BP, calcium dye fluorescence (FLIPR); percent of saturating CRF peptide response; activation, % at 13.2 µM; actives 0.46% (n = 350,000);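 active = activation of at least 50%, plus an integration ratio under a set limit after plate pattern correction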;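 also: plate controls were neutral control wells without compound for no effect and CRF at EC100 for full effect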
MIN6 prolif = induces beta-cell replication in MIN6 cells. proliferation, % at 10 µM. actives 0.29% (n = 330,000). AID 2380. MIN6 cells proliferation, ATPlite luminescence, 48 h; cells starved in 0.2% serum; 100% = growth in 10% serum;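 active = compounds whose signal lies at least 3.5 SD above the mean of all wells on their plate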;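 also: 0% = DMSO-treated cells in low-serum medium and 100% = 10% serum control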
UCH37 inh = inhibitors of human deubiquitinating enzyme UCH37. Q9Y5K5. purified proteasome/UCH37, Ub-AMC cleavage fluorescence. inhibition, % (test concentration not listed). actives 0.33% (n = 330,000). AID 588478;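 active = mean inhibition over replicate wells above about 20%, limit read from the data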;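 also: 0% = compound-free wells with enzyme and 100% = wells lacking proteasome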
Target sequence (Q9Y5K5 whole entry, looked up): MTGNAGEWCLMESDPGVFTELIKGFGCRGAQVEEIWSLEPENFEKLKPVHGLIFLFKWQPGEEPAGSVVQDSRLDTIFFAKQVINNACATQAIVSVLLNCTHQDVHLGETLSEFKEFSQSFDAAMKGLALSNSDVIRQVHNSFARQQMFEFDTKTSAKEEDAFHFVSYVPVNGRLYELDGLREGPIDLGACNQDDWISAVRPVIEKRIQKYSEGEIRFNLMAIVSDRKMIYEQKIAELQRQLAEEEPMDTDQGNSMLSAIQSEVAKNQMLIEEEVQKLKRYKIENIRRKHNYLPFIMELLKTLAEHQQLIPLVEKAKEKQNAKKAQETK
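Material: human UCH37 enzyme supplied as purified proteasome complex. Measure: % inhibition of Ub-AMC cleavage fluorescence. Medium: pH 7.4 Tris-HCl (50 mM) with ovalbumin, ATP-MgCl2, DTT. Times: 30 min preincubation with enzyme, 25 min cleavage at room temperature. Detection: AMC fluorescence intensity at 355/460 nm.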
CRFBP-R2 block = blocks CRF-induced signaling of the CRF-BP/CRF-R2 complex; HEK293 CRF-R2/CRF-BP, CRF-induced calcium fluorescence; inhibition, % at 11.8 µM; actives 0.59% (n = 350,000);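 active = inhibition of the ligand-induced calcium signal above about 50% at the single tested concentration, limit read from the data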
Numbers without * were called inactive; . = no result given. An excerpt weighted towards active compounds, which were near 2.1% of everything screened.

SMILES	iPSC survival up	Cardio protect	CRFBP-R2 agonist	MIN6 prolif	UCH37 inh	CRFBP-R2 block
Cc1ccsc1C=Nn1cnnc1	.	.	.	.	5	.
CC(=O)c1ccc(-c2cnc3c(NC=O)cc(-c4ccc(N5CCN(C)CC5)cc4)cn23)cc1	-4	15	.	.	.	.
C(=Nn1cnnc1SCc1ccccc1)c1ccco1	.	.	.	.	4	.
c1ccc2c(c1)nnn2-c1ncnc2sc3c(c12)CCCC3	-4	-1	0	0	-18	62*
COc1cccc(C=NNc2ncnc3scc(-c4ccccc4)c23)c1O	.	.	.	.	-10	.
COc1ccc(C(=O)COC(=O)CCNS(=O)(=O)c2ccc(NC(C)=O)cc2)c(OC)c1	0	-4	1	-1	1	51*
CCCN(CCC)Cc1c(C(=O)NN=C/C(C)=C\c2ccco2)nnn1-c1nonc1N	.	.	.	.	6	.
O=c1[nH]c(C2CCCN(S(=O)(=O)c3ccccc3)C2)nc2c1nnn2Cc1ccccc1 (stereo unspecified)	-2	3	-1	0	7	2
COc1ccc2oc(C(=O)NCCC(C)C)c(C)c2c1	0	-4	1	0	-8	79*
COc1ccc(-n2c(C)cc(/C=C3\SC(=S)N(Cc4ccco4)C3=O)c2C)cc1	1	-9	25	.	6	-41
Cc1cc(SCC(=O)c2ccc(O)c(O)c2)n2nc(C)c(-c3ccccc3)c2n1	0	71*	0	-6	1	-8
COc1cc(C(=O)N/N=C/c2ccc(OC(=O)c3cccc(C)c3)c(OC)c2)ccc1O	0	58*	0	-7	.	1
O=[N+]([O-])c1cccc(S(=O)(=O)c2ccc(NCCO)c([N+](=O)[O-])c2)c1	1	-11	0	-2	32*	11
CC1=NN(c2ccccc2)C(c2ccco2)C1 (stereo unspecified)	2	-1	-2	.	3	7
COc1ccc(Br)cc1C=NNC(=O)CNC(=O)c1cccnc1	.	.	.	.	-4	.
Cc1cc(NC(=O)Cc2ccccc2)ccc1NC(=O)c1cccs1	1	-1	-3	-2	4	57*
COC(=O)N/N=C1\CCCc2ccccc21	2	-2	-4	0	.	22
COc1ccc(C=NNC2=NS(=O)(=O)c3ccccc32)cc1	.	.	.	.	15	.
COC(=O)NN=Cc1cccc(OC(=O)c2cccs2)c1	.	.	.	.	5	.
COc1ccc(C)cc1NCc1cccc(OC)c1OC	0	-2	-3	-1	4	78*
Cc1cccc(/N=C/c2c(O)ccc3oc4c(c23)CCCC4)n1	0	75*	-3	-2	.	-34
Cc1ccccc1C(=O)Nc1scc(-c2ccc(Br)cc2)c1C(=O)O	-1	1	-1	-4	-15	68*
C=C(C)CSc1nncn1N=Cc1ccc(OC)cc1	.	.	.	.	2	.
COc1ccc(C(=O)COc2ccccc2C(N)=O)cc1	3	69*	-4	0	0	3
O=[N+]([O-])c1ccc(C=CC=Cc2ccccc2)cc1	-1	-4	-1	.	.	8
SMILES	iPSC survival up	Cardio protect	CRFBP-R2 agonist	MIN6 prolif	UCH37 inh	CRFBP-R2 block
CSCCC(NC(=O)c1ccco1)C(=O)N1CC=C(c2ccccc2)CC1 (stereo unspecified)	0	2	53*	-5	1	-81
O=C(NN=C(c1ccccc1)c1ccccn1)c1ccccc1	-1	37	-3	-6	.	1
CC(Oc1ccc(Br)cc1)C(=O)N1CCc2ccccc21 (stereo unspecified)	-3	6	222*	-4	5	-164
COc1ccccc1C=NNC(=O)CC(=O)NCc1ccccc1	.	.	.	.	3	.
COc1ccc(/C=C2\CCC(C3CCCC3)C2=O)cc1 (stereo unspecified)	1	-4	2	-3	1	-15
CCCC(=O)N1CCc2cc(-c3nc(N)sc3C)ccc21	1	1	-2	0	-1	51*
CCOC(=O)CC(C)=NNC(=O)C1CC1(c1ccccc1)c1ccccc1 (stereo unspecified)	.	.	.	.	0	.
COc1ccc(CC(=O)n2[nH]c(=O)c3ccccc3c2=O)cc1OC	0	-1	1	6	4	9
O=C(CSC(=S)N1CCCC1)c1ccccc1	0	-8	0	-2	0	-3
Cc1onc(-c2ccccc2)c1C(=O)N/N=C/c1cc(Br)c(Br)o1	-2	-1	2	0	.	103*

Bioassay records as filed in PubChem.
